Published values pooled from the literature.
Compare with care: the assays were run in different laboratories.
Target: Platelet-derived growth factor receptor beta (PDGFRB, Homo sapiens, UniProt P09619)

SMILES	effect on	mode	technique	concentration	quantity	result
CC(C)(O)[C@H]1CC[C@H](Nc2ccc3ncc(-c4cccc(C(F)(F)F)c4)n3n2)CC1	enzyme activity	inhibitor	–	1 µM	remaining activity	81%
Cc1ccc(Nc2nccc(N(C)c3ccc4c(C)n(C)nc4c3)n2)cc1S(N)(=O)=O	enzyme activity	inhibitor	–	0.3 µM	inhibition	64%
Oc1cccc(-c2nc(N3CCOCC3)c3oc4ncccc4c3n2)c1	cell-free assay	–	–	0.5 µM	remaining signal	99.2%
Cn1nc(C(=O)NCc2ccc(C(=O)O)cc2)cc1-c1ccc2[nH]ccc2c1	cell-free assay	–	competition with immobilised ligand	0.1 µM	remaining binding	96%
COc1cc(Cl)c(C(=O)N[C@@H](CN[C@H]2CC[C@@H](N)CC2)Cc2ccc(C#N)cc2)cc1-c1ccc(CN[C@H](C)c2ccc(C)cc2)o1	enzyme activity	inhibitor	–	1 µM	remaining activity	95%
O=C1c2ccccc2-c2n[nH]c3cccc1c23	enzyme activity	inhibitor	–	0.5 µM	activity vs control	85.1%
CCCS(=O)(=O)Nc1ccc(F)c(C(=O)c2c[nH]c3ncc(-c4ccc(Cl)cc4)cc23)c1F	enzyme activity	inhibitor	–	1 µM	inhibition	< 20%
Cc1noc([C@H]2C[C@@H](c3ccc(C(F)(F)F)cc3)CN(C(=O)N3CCS(=O)(=O)C3)C2)n1	cell-free assay	–	competition with immobilised ligand	1 µM	remaining binding	100%
Cc1cc(NC(=O)c2cccc3cc(-c4cccc5[nH]nc(N)c45)ccc23)ccc1F	enzyme activity	inhibitor	–	0.1 µM	activity vs control	101%
Cc1sc(C(=O)NC2COC2)cc1-n1cc(NC(=O)Nc2c(F)cccc2Cl)cn1	enzyme activity	inhibitor	–	10 µM	remaining activity	97.9%
Cc1cnc(NC2CCOCC2)nc1-n1cnc(C(=O)NC(CN)c2cc(F)cc(Cl)c2)c1 (centres unmarked)	enzyme activity	inhibitor	radiometric	1 µM	remaining activity	92%
CCN(CC)CCNC(=O)c1c(C)[nH]c(/C=C2\C(=O)Nc3ccc(Cl)cc32)c1C	enzyme activity	inhibitor	–	0.5 µM	remaining activity	9.28%
O=C(Nc1cccnn1)N1CC(C/C=C/c2cncc(Oc3ccc(C(F)(F)F)cn3)n2)C1	cell-free assay	–	competition with immobilised ligand	1 µM	remaining binding	81%
Cc1[nH]c(/C=C2\C(=O)Nc3ccc(F)cc32)c(C)c1C(=O)N[C@H]1CCN(C(=O)N(C)C)C1	enzyme activity	inhibitor	–	1 µM	remaining activity	18%
Cc1ccc(NC(=O)c2ccc(CN3CCN(C)CC3)cc2)cc1Nc1nccc(-c2cccnc2)n1	enzyme activity	inhibitor	–	0.5 µM	activity vs control	39.1%
COc1cc2ncnc(Nc3ccc(Oc4ccccc4)c(C)c3C)c2cc1OC	enzyme activity	inhibitor	–	1 µM	inhibition	6%
CC/C(=N\NC(=O)NCc1cccc(O)c1)c1ccc(O)c(C)c1O	enzyme activity	inhibitor	–	0.1 µM	inhibition	4.5%
CC(C)(O)c1cncc(-c2nc3ccc(F)cc3n2C2CC2)c1	cell-free assay	–	competition with immobilised ligand	1 µM	remaining binding	100%
O=c1c2ccccc2[nH]c(=S)n1CCN1CCC(=C(c2ccc(F)cc2)c2ccc(F)cc2)CC1	enzyme activity	inhibitor	–	0.5 µM	remaining activity	112%
O=c1nc(-c2ccccn2)sc2ccccc12	cell-free assay	–	competition with immobilised ligand	1 µM	remaining binding	83%
C=CC(=O)Nc1cc(Nc2nccc(Nc3cc(Cl)c(F)cc3C(C)(C)O)n2)c(OC)cc1N1CC[C@@H](N(C)C)C1	enzyme activity	inhibitor	–	1 µM	inhibition	-2%
CS(=O)(=O)Nc1cccc(-c2csc(NC(=O)CSc3nc4nccnc4c(=O)n3CCc3ccccc3)n2)c1	enzyme activity	inhibitor	–	10 µM	inhibition	7%
COc1cc2nccc(Oc3ccc(NC(=O)c4c5n(n(-c6ccc(F)cc6)c4=O)CCCC5)cc3)c2cc1OC	enzyme activity	inhibitor	–	0.1 µM	inhibition	6%
CCCOc1ccc([C@@H]2[C@@H](C(=O)O)[C@H](c3ccc4c(c3)OCO4)CN2CC(=O)Nc2c(CC)cccc2CC)cc1	cell-free assay	–	competition with immobilised ligand	1 µM	remaining binding	100%
O=c1cc(-c2cccc3c2Sc2ccccc2S3)oc(N2CCOCC2)c1	enzyme activity	inhibitor	–	0.5 µM	remaining activity	102%
Cn1cc(Cl)c2c(Oc3c(F)cc(Nc4cc(Cl)nc(N)n4)cc3F)ccnc21	cell-free assay	–	competition with immobilised ligand	0.1 µM	remaining binding	96%
O=C1NC(=O)c2cc(Nc3ccc(F)cc3)c(Nc3ccc(F)cc3)cc21	cell-free assay	–	–	0.5 µM	remaining signal	93.9%
CN(C)c1ncnc(-c2ccc3nc(Nc4cc(CN5CCN(C(=O)CC(F)(F)F)CC5)ccn4)[nH]c3c2)c1Cl	cell-free assay	–	competition with immobilised ligand	1 µM	remaining binding	100%
O=[N+]([O-])c1cccc2[nH]c(CNc3nc(N4CCOCC4)nc4c3ncn4-c3ccsc3)nc12	binding	–	competition with immobilised ligand	10 µM	binding vs control	8.2%
